Test results taken from ChEMBL document CHEMBL5512625, “Design, synthesis, and biological evaluation of first-in-class indomethacin-based PROTACs degrading SARS-CoV-2 main protease and with broad-spectrum antiviral activity” (Eur J Med Chem, 2024).
Converted amounts (≈) assume the structure as drawn. The source made the active and inactive calls. The rule behind the calls is not given here.

How the values were obtained:
[1] = molecular target: Replicase polyprotein 1ab (Severe acute respiratory syndrome coronavirus 2, UniProt P0DTD1); assay: Binding affinity to NT650-labeled recombinant SARS CoV-2 MPro assessed as protein stability by measuring dissociation constant by MST analysis
Vero C1008 [2] = assay: Cytotoxicity against African green monkey Vero E6 cells assessed as reduction in cell viability incubated for 72 hrs by Alamar blue assay; type: toxicity, cell-based; conditions: chlorocebus sabaeus, vero c1008, 72 h
[3] = Cytotoxicity against human MRC5 cells assessed as reduction in cell viability incubated for 72 hrs by MTT assay; type: toxicity, cell-based
SARS-CoV-2 [4] = assay: Antiviral activity against SARS CoV-2 NL/2020 infected in African green monkey Vero E6 cells incubated for 3 days by plaque reduction assay; type: functional, organism-based; conditions: Severe acute respiratory syndrome coronavirus 2, NL/2020, Vero C1008, 72 h
[5] = Cytotoxicity against African green monkey Vero cells assessed as reduction in cell viability incubated for 72 hrs by MTT assay; type: toxicity, cell-based; conditions: chlorocebus sabaeus
[6] = Kinetic solubility in universal buffer incubated for 90 mins by microplate shaker method; type: physicochemical; conditions: for Kinetic_solubility: buffer, 1.5 h, BLD = below limit of detection; for solubility kinetic at 1.5 h: universal buffer, read-out: Kinetic_solubility
Outline: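 Universal buffer (45 mM each ethanolamine, NaH2PO4 and sodium acetate) at pH 7.4; compound at 100 µM final, 5% DMSO. Shaken 90 min at 25 °C, vacuum-filtered, filtrate diluted with ACN/DMSO. UV absorbance at λmax quantified against an external calibration curve (3.13–100 µM); result corrected by ×1.25.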

MRC5 [7] = assay: Downregulation of PGES-2 level in human MRC5 cells infected with HCoV-229E at 25 uM pre-infected for 90 mins followed by removal of viral inoculum and subsequent addition of compound measured after 24 hrs post-infection; type: functional, cell-based; conditions: time 1350.0 min
Vero C1008 [8] = assay: Downregulation of PGES-2 level in African green monkey Vero E6 cells infected with SARS CoV-2 at 25 uM pre-infected for 90 mins followed by removal of viral inoculum and subsequent addition of compound measured after 24 hrs post-infection; type: functional, cell-based; conditions: Chlorocebus sabaeus, time 1350.0 min
MRC5 [9] = assay: Downregulation of PGES-2 level in human MRC5 cells infected with HCoV-OC43 at 25 uM pre-infected for 90 mins followed by removal of viral inoculum and subsequent addition of compound measured after 48 hrs post-infection; type: functional, cell-based; conditions: time 2790.0 min
Outline: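 MRC-5 cells infected with HCoV-OC43 for 90 min at 37 °C; inoculum removed, then treated at 25 µM or with 0.1% DMSO. Whole-cell lysates collected 48 h p.i. and blotted for PGES-2, normalised to β-actin.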

HEK-293T = assay: Downregulation of PGES-2 level in HEK293T cells at 25 uM incubated for 2 to 8 hrs by Western blot analysis; type: functional, cell-based; conditions: Homo sapiens, time 2-8 hrs
Outline: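 Uninfected 293T cells treated at 25 µM or with 0.1% DMSO and harvested at several times after treatment. Western blot with anti-PGES-2 antibody; β-actin as loading control.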

SARS-CoV-2 [10] = assay: Antiviral activity against SARS CoV-2 infected in African green monkey Vero E6 cells assessed as reduction in viral replication by plaque reduction assay; type: functional, organism-based; conditions: Severe acute respiratory syndrome coronavirus 2
SARS-CoV-2 [11] = assay: Antiviral activity against SARS CoV-2 infected in human Calu-3 cells measured after 36 hrs; type: functional, organism-based; conditions: Severe acute respiratory syndrome coronavirus 2, Calu-3, 36 h
Human coronavirus OC43 = assay: Antiviral activity against HCoV-OC43 infected in human MRC5 cells incubated for 3 days by plaque reduction assay; type: functional, organism-based; conditions: Betacoronavirus 1, MRC5, 72 h
[12] = Chemical stability of compound in DMEM at pH 7.4 assessed as compound remaining at 1 uM measured after 24 hrs by LC-MS analysis; type: physicochemical; conditions: read-out: Stability
Outline: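 Compound at 1 and 10 µM (0.1% DMSO) incubated at 37 °C in DMEM pH 7.4 with 10% FBS and penicillin/streptomycin. Samples at 0 and 24 h, quenched in cold acetonitrile with labetalol internal standard, analysed by LC-MS/MS; duplicates.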

Human coronavirus 229E = assay: Antiviral activity against HCoV-229E infected in human MRC5 cells incubated for 3 days by plaque reduction assay; type: functional, organism-based; conditions: MRC5, 72 h
[13] = Metabolic stability in human liver microsomes assessed as half life measured upto 60 mins by LC/MS-MS analysis; type: ADME, Microsome
Outline: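 Compound at 10 µM (0.1% DMSO) pre-incubated 5 min at 37 °C with human liver microsomes (0.5 mg/mL, 10-donor pool) in 0.1 M phosphate pH 7.4. Reaction started with 1 mM NADPH. Samples at 0, 5, 15, 30 and 60 min, quenched in cold acetonitrile with labetalol, analysed by LC-MS/MS; n=3.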

[14] = molecular target: von Hippel-Lindau disease tumor suppressor-SARS-Cov-2 polyprotein (Severe acute respiratory syndrome coronavirus 2, UniProt P40337+P0DTD1); assay: PROTAC activity at human VHL/virus-expressed MPro in human Calu-3 cells infected with SARS CoV-2 assessed as protein degradation incubated for 48 hrs by Western blot analysis; type: cell-based
von Hippel-Lindau disease tumor suppressor-SARS-Cov-2 polyprotein, sequence (P40337 whole entry, other chains not shown): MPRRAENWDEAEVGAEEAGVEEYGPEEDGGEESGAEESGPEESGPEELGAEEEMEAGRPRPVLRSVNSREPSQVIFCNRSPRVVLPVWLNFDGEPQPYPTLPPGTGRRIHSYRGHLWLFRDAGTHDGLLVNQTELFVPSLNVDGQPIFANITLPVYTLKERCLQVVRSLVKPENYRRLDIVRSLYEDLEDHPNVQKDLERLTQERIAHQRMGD

[15] = Cytotoxicity against human Calu-3 cells incubated for 72 hrs by MTT assay; type: toxicity, cell-based
SARS-CoV-2 [16] = assay: Antiviral activity against SARS CoV-2 NL/2020; type: functional, organism-based; conditions: Severe acute respiratory syndrome coronavirus 2, NL/2020
[17] = Cytotoxicity against African green monkey Vero cells; type: toxicity, cell-based; conditions: chlorocebus sabaeus

COc1ccc2c(c1)c(CC(=O)O)c(C)n2C(=O)c1ccc(Cl)cc1 [INDOMETHACIN]
Kd [1]: 129 µM

COc1ccc2c(c1)c(CC(=O)N1CCN(CC(=O)N[C@H](C(=O)N3C[C@@H](O)C[C@H]3C(=O)N[C@@H](C)c3ccc(-c4scnc4C)cc3)C(C)(C)C)CC1)c(C)n2C(=O)c1ccc(Cl)cc1
Activity (Vero C1008 [2]): Toxic

COc1ccc2c(c1)c(CC(=O)N1CCN(CCCCCC(=O)N[C@H](C(=O)N3C[C@H](O)C[C@H]3C(=O)N[C@@H](C)c3ccc(-c4scnc4C)cc3)C(C)(C)C)CC1)c(C)n2C(=O)c1ccc(Cl)cc1
CC50 at 72 h [3]: 20 µM | EC50 (SARS-CoV-2 [4]): > 25 µM | CC50 at 72 h [5]: > 125 µM | Kinetic_solubility [6]: Bld

COc1ccc2c(c1)c(CC(=O)NCCCCCCC(=O)N[C@H](C(=O)N1C[C@H](O)C[C@H]1C(=O)N[C@@H](C)c1ccc(-c3scnc3C)cc1)C(C)(C)C)c(C)n2C(=O)c1ccc(Cl)cc1
CC50 at 72 h [3]: > 250 µM | Activity (MRC5 [7]): inactive | Activity (Vero C1008 [8]): inactive | CC50 at 72 h [5]: > 200 µM | Activity (MRC5 [9]): inactive | Kinetic_solubility [6]: Bld | Activity (HEK-293T): inactive

COc1ccc2c(c1)c(CC(=O)NCCN1CCN(C(=O)CCC(=O)N[C@H](C(=O)N3C[C@@H](O)C[C@H]3C(=O)N[C@@H](C)c3ccc(-c4scnc4C)cc3)C(C)(C)C)CC1)c(C)n2C(=O)c1ccc(Cl)cc1
Activity (SARS-CoV-2 [10]): inactive

COc1ccc2c(c1)c(CC(=O)NCCCCCCCCCCNc1cc3c(cc1F)C(=O)N(C1CCC(=O)NC1=O)C3=O)c(C)n2C(=O)c1ccc(Cl)cc1 (stereo not drawn)
EC50 (SARS-CoV-2 [4]): > 25 µM | CC50 at 72 h [5]: > 125 µM

COc1ccc2c(c1)c(CC(=O)N1CCN(CC(=O)N[C@H](C(=O)N3C[C@H](O)C[C@H]3C(=O)N[C@@H](C)c3ccc(-c4scnc4C)cc3)C(C)(C)C)CC1)c(C)n2C(=O)c1ccc(Cl)cc1
CC50 at 72 h [3]: > 125 µM | EC50 (SARS-CoV-2 [4]): 10.8 µM | Activity (MRC5 [7]): inactive | EC50 (SARS-CoV-2 [11]): 890 nM | EC50 (Human coronavirus OC43): 1.6 µM | remaining at 24 h, 1 µM [12]: > 70% | Activity (Vero C1008 [8]): inactive | EC50 (Human coronavirus 229E): 6.5 µM | half-life [13]: > 60 min | CC50 at 72 h [5]: > 125 µM | Activity (MRC5 [9]): inactive | Kinetic_solubility [6]: Bld | DC50 [14]: 1340 nM | Activity (HEK-293T): inactive | CC50 at 72 h [15]: > 125 µM

CC(C)(C)NC(=O)N[C@H](C(=O)N1C[C@H]2[C@@H]([C@H]1C(=O)NC(CC1CCC1)C(=O)C(N)=O)C2(C)C)C(C)(C)C (stereo partly drawn) [BOCEPREVIR]
EC50 (SARS-CoV-2 [16]): 22 µM | CC50 [17]: > 500 µM

COc1ccc2c(c1)c(CC(=O)NCCN1CCN(CCOCCOCC(=O)N[C@H](C(=O)N3C[C@H](O)C[C@H]3C(=O)N[C@@H](C)c3ccc(-c4scnc4C)cc3)C(C)(C)C)CC1)c(C)n2C(=O)c1ccc(Cl)cc1
CC50 at 72 h [3]: 12.3 µM | EC50 (SARS-CoV-2 [4]): > 25 µM | CC50 at 72 h [5]: > 125 µM | solubility kinetic at 1.5 h [6]: 26 µM (≈ 27.1 µg/mL)

COc1ccc2c(c1)c(CC(=O)N1CCN(CCC(=O)N[C@H](C(=O)N3C[C@H](O)C[C@H]3C(=O)N[C@@H](C)c3ccc(-c4scnc4C)cc3)C(C)(C)C)CC1)c(C)n2C(=O)c1ccc(Cl)cc1
CC50 at 72 h [3]: 13.5 µM | EC50 (SARS-CoV-2 [4]): > 25 µM | CC50 at 72 h [5]: > 125 µM | Kinetic_solubility [6]: Bld

COc1ccc2c(c1)c(CC(=O)NCCCN1CCN(CCCNC(=O)CCC(=O)N[C@H](C(=O)N3C[C@H](O)C[C@H]3C(=O)N[C@@H](C)c3ccc(-c4scnc4C)cc3)C(C)(C)C)CC1)c(C)n2C(=O)c1ccc(Cl)cc1
CC50 at 72 h [3]: > 125 µM | EC50 (SARS-CoV-2 [4]): > 25 µM | EC50 (Human coronavirus OC43): 16 µM | EC50 (Human coronavirus 229E): > 25 µM | CC50 at 72 h [5]: > 125 µM | solubility kinetic at 1.5 h [6]: 9.4 µM (≈ 10 µg/mL)

COc1ccc2c(c1)c(CC(=O)N1CCN(CCOCCOCC(=O)N[C@H](C(=O)N3C[C@H](O)C[C@H]3C(=O)N[C@@H](C)c3ccc(-c4scnc4C)cc3)C(C)(C)C)CC1)c(C)n2C(=O)c1ccc(Cl)cc1
CC50 at 72 h [3]: 22 µM | EC50 (SARS-CoV-2 [4]): > 25 µM | CC50 at 72 h [5]: > 125 µM | solubility kinetic at 1.5 h [6]: 7.7 µM (≈ 7.69 µg/mL)

COc1ccc2c(c1)c(CC(=O)NCCN1CCN(C(=O)CCC(=O)N[C@H](C(=O)N3C[C@H](O)C[C@H]3C(=O)N[C@@H](C)c3ccc(-c4scnc4C)cc3)C(C)(C)C)CC1)c(C)n2C(=O)c1ccc(Cl)cc1
Activity (MRC5 [7]): inactive | remaining at 24 h, 1 µM [12]: > 70% | Activity (Vero C1008 [8]): inactive | half-life [13]: > 60 min | CC50 at 72 h [5]: > 250 µM | Activity (MRC5 [9]): inactive | solubility kinetic at 1.5 h [6]: 6 µM (≈ 5.97 µg/mL) | Activity (HEK-293T): inactive

COc1ccc2c(c1)c(CC(=O)NCCCCCCNc1cc3c(cc1F)C(=O)N(C1CCC(=O)NC1=O)C3=O)c(C)n2C(=O)c1ccc(Cl)cc1 (stereo not drawn)
EC50 (SARS-CoV-2 [4]): > 25 µM | CC50 at 72 h [5]: > 125 µM

COc1ccc2c(c1)c(CC(=O)NCCCCNc1cc3c(cc1F)C(=O)N(C1CCC(=O)NC1=O)C3=O)c(C)n2C(=O)c1ccc(Cl)cc1 (stereo not drawn)
EC50 (SARS-CoV-2 [4]): > 25 µM | CC50 at 72 h [5]: > 125 µM
